Screening results as filed in PubChem.
An excerpt weighted towards active compounds, which were near 2.7% of everything screened.
S100A4 MyoIIA: inhibitors of S100A4-myosin IIA peptide binding, primary screen, biochemical, fluorescence polarization, TAMRA-MyoIIA peptide | 360,000 tested, 0.14% active | inhibition, % at 10.7 µM;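 active means mean inhibition of at least 70% across replicates, with every replicate also reaching that level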
Target sequence (P26447 whole entry, looked up): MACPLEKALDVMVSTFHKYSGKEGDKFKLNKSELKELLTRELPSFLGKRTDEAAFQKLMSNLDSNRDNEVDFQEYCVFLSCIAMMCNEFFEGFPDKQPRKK
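Compound dosing: one dose per compound; test system: human S100A4 monomer with TAMRA-labelled myosin IIA peptide; probe or stimulus: TAMRA-labelled myosin IIA heavy-chain peptide probe, 5 nM; medium: HEPES buffer with Ca2+, pH 7.2; schedule: 5 min incubation before reading; benchmarks: neutral control DMSO, positive control TFP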
E-sel inducer: E-selectin induction in HUVECs, primary screen, imaging, HUVEC, immunofluorescence imaging, single point; 260,000 tested, 0.37% active; normalized: neutral wells 0, TNF-alpha wells 100; AID 686992, 2013; activation, % at 7.58 µM;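 active means mean E-selectin-positive cell signal at least 10% of the positive control, reached in at least 60% of replicates, without over 20% cell loss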
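Read-out: % PE-positive cells | Test system: HUVEC | Doses: One compound dose added by pin transfer | Buffer or medium: EGM-2 over gelatin coat | Signal: Immunofluorescence imaging | Benchmarks: TNF-alpha, DMSO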
FGF22 binding: binders of human FGF22 protein, primary screen, FGF22 synaptogenesis inhibitor project, biophysical, thermal shift, single point; Fibroblast growth factor 22 (Homo sapiens), Q9HCT0; recombinant FGF22 thermal shift, SYPRO orange fluorescence; percent of sucrose octasulfate shift, DMSO zero; activity (Tm shift, normalised), % at 9.99 µM; 340,000 tested, 1.5% active; AID 651658, 2012;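 active means mean Tm shift, scaled 0 neutral to 100 positive control, at about 1.3% or above, every replicate too, limit read from the data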
Target sequence (Q9HCT0 whole entry, looked up): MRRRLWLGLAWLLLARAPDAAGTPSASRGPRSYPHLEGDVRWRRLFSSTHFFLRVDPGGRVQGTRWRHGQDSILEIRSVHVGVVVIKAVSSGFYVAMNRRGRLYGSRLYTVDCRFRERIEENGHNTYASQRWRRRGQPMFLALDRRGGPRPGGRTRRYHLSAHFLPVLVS
HIV Env fusion: inhibitors of HIV-1 Env-driven cell-cell fusion, primary screen, HeLa-JRFL effector, CEM21 target cells, luciferase | inhibition, % at 12.3 µM | 360,000 tested, 1.1% active;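 active means mean replicate inhibition score of at least 50 and every replicate individually at or above 50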;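 further: 0% = plate neutral controls and 100% = maraviroc near 300 nM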
F508del corr: F508del CFTR correction, initial screen, CFBE line, single point | CFBE cells, YFP halide quenching; stimulated with forskolin plus potentiator P3; % fluorescence drop versus neutral controls | 350,000 tested, 0.36% active | activity (quench increase), % at 7.58 µM;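 active means mean added fluorescence quench of at least 8% versus neutral control, with both replicates also reaching 8%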;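 further: cells transiently co-express mutant CFTR-F508del with the halide-sensitive YFP; corrector assay measuring rescue of mutant channel to the surface after 24 h compound exposure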
An asterisk follows results filed as active; x = not tested or not shown; ! = not active in a repeat; [ ] = remark or other dose.

SMILES	S100A4 MyoIIA	E-sel inducer	FGF22 binding	HIV Env fusion	F508del corr
CCOC(=O)c1c(-c2ccc(OC)cc2)csc1/N=C/C1C(=O)CCCC1=O	-5	278*	0	2	-6
C[C@@H]1CN([C@H](C)CO)C(=O)c2cc(NC(=O)Nc3ccc(F)cc3)ccc2O[C@@H]1CN(C)S(=O)(=O)c1ccc(Cl)cc1	-12	3	0	2[16.7 µM]	2
O=C(C[C@H]1C[C@@H]2c3cc(NS(=O)(=O)c4ccc(F)cc4)ccc3O[C@@H]2[C@H](CO)O1)NCC1CC1	x	0	0	12[16.7 µM]	1
CCC(=O)N1CCCCN2[C@H](C1)[C@H](c1ccc(/C=C/c3ccccc3)cc1)[C@@H]2CO	3	-1	0	x	0
CN(C)C(=O)C[C@H]1CC[C@@H]2[C@H](COc3ccc(NC(=O)Nc4cccc(Cl)c4)cc3C(=O)N2C)O1	4	0	0	x	3
COc1ccc(-c2c(C)nn3c(C(F)(F)F)cc(C)nc23)cc1	-4	x	0	87*	x
Cc1cc(N2CCOCC2)nc(N2CCOCC2)n1	1	-1	43*	6	0
C[C@@H]1CN([C@@H](C)CO)C(=O)CCCn2cc(nn2)CO[C@H]1CN(C)S(=O)(=O)c1ccc(Oc2ccccc2)cc1	82*!	0	0	-11[16.7 µM]	-2
Cc1cc(-c2ccccc2)[nH]c(=O)c1C#N	-2	x	43*	-10	2
COc1cccc(C2c3c(oc4ccccc4c3=O)C(=O)N2CCCN2CCOCC2)c1OC (stereo not given)	6	46*	0	-10	-1
Cc1ccc(S(=O)(=O)N(C)C[C@H]2Oc3ccc(NC(=O)c4ccncc4)cc3CC(=O)N([C@@H](C)CO)C[C@H]2C)cc1	-6	0	0	x	-1
CCn1c(=NC(=O)CS(=O)(=O)c2ccccc2)sc2cccc(OC)c21	-4	0	0	57*	1
CC(=O)Nc1ccc(NC(=O)C2CCCN2C(=O)Nc2cccc(F)c2)cc1 (stereo not given)	0	x	0	-31	2
COc1ccccc1S(=O)(=O)Cc1ccc(C(=O)N2CCN(c3ccc(C)cc3)C(C)C2)o1 (stereo not given)	-1	0	0	16	1
O=C(C1=C[C@@H](c2ccccc2)C[C@@H](OCc2ccc(CO)cc2)O1)N1CCN(Cc2ccc3c(c2)OCO3)CC1	4	1	1	-19[16.7 µM]	8.8*!
CC(C)c1cn(CC[C@H]2CC[C@@H](NC(=O)c3cccc(F)c3)[C@H](CO)O2)nn1	8	0	0	-403[16.7 µM]	-2
C[C@@H]1CN([C@H](C)CO)C(=O)c2cc(NS(=O)(=O)c3ccccc3)ccc2O[C@@H]1CN(C)C(=O)NC1CCCCC1	8	117*	0	x	3
COc1ccc([C@@H]2[C@@H]3C(=O)N(C(C)(C)C)C(=O)[C@@H]3[C@]3(Cc4ccc(Cl)cc4)C(=O)N(c4ccc(C)cc4)C(=O)N23)cc1	2	0	0	29	2
COc1cc(CN2CCN(c3ccccc3F)CC2)cc(OC)c1O	x	x	x	35	x
CCOC(=O)c1ccc(NC(=O)c2nc[nH]c2C(=O)NCCNC(=O)c2[nH]cnc2C(=O)Nc2ccc(C(=O)OCC)cc2)cc1	0	0	0	82*	3
COc1ccccc1C(CCNCc1ccc(N(C)C)cc1)c1ccc(OC(C)C)cc1 (stereo not given)	-7	x	0	55*	-1
O=C(C[C@H]1CC[C@H](NC(=O)c2ccncc2)[C@@H](CO)O1)Nc1ccc(-c2ccccc2)cc1	-17	2	x	-7[16.7 µM]	1
Cc1ccc(C2=NN(C(=O)c3ccco3)C(O)(C(F)(F)F)C2)cc1 (stereo not given)	1	x	44*	-5	-1
c1ccc(-c2ccc3c(c2)c2c4n3CCN=C4CCC2)cc1	x	x	x	60*	x
Cc1nc(C(=O)Nc2ccc(Cl)cc2)sc1C1(C)CC(c2cccc([N+](=O)[O-])c2)=NO1 (stereo not given)	-1	x	0	55*	-2
CC(=O)NC1=NC(=O)/C(=C/c2cc(C)n(-c3cccc(C(=O)O)c3)c2C)S1	6	x	43*	-101	3
CCCNC(=O)N1C[C@H](C)[C@@H](OC)CN(C)C(=O)c2cc(NC(=O)C3CCC3)ccc2OC[C@@H]1C	x	1	x	x	-2
COc1ccc(CN(C)C[C@H]2OCCCC[C@@H](C)Oc3ccc(NC(=O)Nc4ccc5c(c4)OCO5)cc3C(=O)N([C@H](C)CO)C[C@H]2C)cc1	120*	0	-1	-41[16.7 µM]	0
